Active and inactive are the calls of the source. The calls are words filed in the database; no cut-off is given here.
What was measured:
[1] = target: T1, D(2) dopamine receptor (Homo sapiens, UniProt P14416); assay: Agonist activity at human recombinant D2 receptor expressed in HEK293 cells by FLIPR assay; format: functional, cell-based
Method in brief: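 Calcium flux (FLIPR) in HEK-293 cells coexpressing recombinant human D2L with chimeric Gqo5. Efficacy is the maximal response relative to 10 µM dopamine (100%). EC50 is the concentration giving half-maximal stimulation. Values are means (SEM, n ≥ 3).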

[2] = target: T1, D(2) dopamine receptor; assay: Displacement of [125I]PIPAT from human recombinant D2L receptor expressed in HEK293 cells
[3] = target: T2, D(4) dopamine receptor (Homo sapiens, UniProt P21917); assay: Activity at human recombinant D4.4 receptor expressed in HEK293 cells by FLIPR assay; format: functional, cell-based
T2 sequence (P21917 whole entry): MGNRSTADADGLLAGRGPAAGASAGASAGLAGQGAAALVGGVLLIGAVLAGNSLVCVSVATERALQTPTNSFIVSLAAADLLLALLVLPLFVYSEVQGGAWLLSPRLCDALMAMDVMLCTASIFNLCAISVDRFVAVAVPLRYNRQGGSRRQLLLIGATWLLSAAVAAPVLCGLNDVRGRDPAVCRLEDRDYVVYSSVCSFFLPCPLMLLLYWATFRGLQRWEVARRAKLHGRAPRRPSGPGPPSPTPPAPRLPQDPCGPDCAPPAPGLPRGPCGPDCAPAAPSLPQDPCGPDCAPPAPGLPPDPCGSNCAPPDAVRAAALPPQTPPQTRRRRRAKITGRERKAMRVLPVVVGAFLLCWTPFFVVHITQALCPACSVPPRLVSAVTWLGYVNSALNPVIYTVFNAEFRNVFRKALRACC

[4] = test system: Rattus norvegicus; assay: Activity against penile erection in Wistar rat at 0.1 umol/kg, sc; format: functional
Method in brief: (§1)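 Male Wistar rats, dosed subcutaneously, were weighed and adapted to a red-lit testing room for 60 min; experiments ran between 9:00 a.m. and 3:00 p.m. Erections were counted by direct observation for 60 min after dosing. The share of animals with one or more erections was reported as incidence (percent), n = 8-30 rats.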

[5] = target: T1, D(2) dopamine receptor; assay: Antagonist activity at human recombinant D2 receptor expressed in HEK293 cells by FLIPR assay; format: functional, cell-based
[6] = target: T2, D(4) dopamine receptor; assay: Displacement of [3H]A-369508 from human recombinant D4.4 receptor expressed in HEK293 cell membrane; format: cell membranes
Method in brief: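 Competition binding against the D4-selective agonist radioligand [3H]-A-369508, using membranes from HEK-293 cells engineered to express human D4.4. Mean values (SEM, n ≥ 4).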

[7] = test system: Rattus norvegicus; assay: Inhibition of (E)-1-(4-chlorophenyl)-3-(4-pyridin-2-ylpiperazin-1-yl)propan-1-one O-methyloxime-induced erectogenic effect in Wistar rat at 3 umol/kg, ip; format: functional, organism-based
[8] = test system: Rattus norvegicus; assay: Inhibition of (E)-1-(4-chlorophenyl)-3-(4-pyridin-2-ylpiperazin-1-yl)propan-1-one O-methyloxime-induced erectogenic effect in Wistar rat at 10 umol/kg, ip; format: functional, organism-based
[9] = Half life in dog at 1 mg/kg, po; format: ADME, organism-based, Canis lupus familiaris; set-up: dose 1 mg/kg, route oral; conditions: in vivo
Method in brief: (§2)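 Pharmacokinetics in rat and dog after a 1 mg/kg dose given subcutaneously or orally. Oral bioavailability (F, %), volume of distribution (Vβ, L/kg) and half-life (T1/2, h) were determined.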

[10] = test system: Rattus norvegicus; assay: Volume of distribution in rat at 1 mg/kg, sc; format: ADME, organism-based; set-up: dose 1 mg/kg, route subcutaneous; conditions: in vivo; method in brief: as §2
[11] = Bioavailability in rat at 1 mg/kg, po; format: ADME, organism-based; conditions: in vivo; method in brief: as §2
[12] = test system: Canis familiaris; assay: Volume of distribution in dog at 1 mg/kg, sc; format: ADME, organism-based, Canis lupus familiaris; set-up: dose 1 mg/kg, route subcutaneous; conditions: in vivo; method in brief: as §2
[13] = test system: Rattus norvegicus; assay: Activity against penile erection in Wistar rat at 1.0 umol/kg, sc; format: functional; method in brief: as §1
[14] = Bioavailability in dog at 1 mg/kg, po; format: ADME, organism-based, Canis lupus familiaris; conditions: in vivo; method in brief: as §2
[15] = test system: Rattus norvegicus; assay: Activity against penile erection in Wistar rat at 0.3 umol/kg, sc; format: functional; method in brief: as §1
[16] = target: D(4) dopamine receptor (Homo sapiens) (UniProt P21917); assay: Agonist activity at human recombinant D4.4 receptor expressed in HEK293 cells by FLIPR assay relative to dopamine
[17] = Bioavailability in rat at 1 mg/kg, sc; format: ADME, organism-based; conditions: in vivo; method in brief: as §2
[18] = Half life in rat at 1 mg/kg, sc; format: ADME, organism-based; set-up: dose 1 mg/kg, route subcutaneous; conditions: in vivo; method in brief: as §2
[19] = test system: Rattus norvegicus; assay: Inhibition of (E)-1-(4-chlorophenyl)-3-(4-pyridin-2-ylpiperazin-1-yl)propan-1-one O-methyloxime-induced erectogenic effect in Wistar rat at 1 umol/kg, ip; format: functional, organism-based
[20] = test system: Mustela putorius furo; assay: Emetic activity in ferret at 0.03 to 3 umol/kg, sc; format: functional, organism-based
[21] = test system: Rattus norvegicus; assay: Activity against penile erection in Wistar rat at 0.03 umol/kg, sc; format: functional; method in brief: as §1
[22] = Half life in rat at 1 mg/kg, po; format: ADME, organism-based; set-up: dose 1 mg/kg, route oral; conditions: in vivo; method in brief: as §2
[23] = species on record: Canis familiaris; assay: Prolongation of canine cardiac Purkinje fiber repolarization; format: functional, Canis lupus familiaris
[24] = test system: Mus musculus; assay: Lowering of piloerection in mouse at 10 umol/kg by Irvin test; format: functional, organism-based
[25] = test system: Mus musculus; assay: Lowering of hypothermia in mouse at 10 umol/kg by Irvin test; format: functional, organism-based
[26] = test system: Mus musculus; assay: Lowering of ptosis in mouse at 10 umol/kg by Irvin test; format: functional, organism-based
[27] = test system: Mus musculus; assay: Lowering of hypoactivity in mouse at 10 umol/kg by Irvin test; format: functional, organism-based

T1 sequence (P14416 whole entry): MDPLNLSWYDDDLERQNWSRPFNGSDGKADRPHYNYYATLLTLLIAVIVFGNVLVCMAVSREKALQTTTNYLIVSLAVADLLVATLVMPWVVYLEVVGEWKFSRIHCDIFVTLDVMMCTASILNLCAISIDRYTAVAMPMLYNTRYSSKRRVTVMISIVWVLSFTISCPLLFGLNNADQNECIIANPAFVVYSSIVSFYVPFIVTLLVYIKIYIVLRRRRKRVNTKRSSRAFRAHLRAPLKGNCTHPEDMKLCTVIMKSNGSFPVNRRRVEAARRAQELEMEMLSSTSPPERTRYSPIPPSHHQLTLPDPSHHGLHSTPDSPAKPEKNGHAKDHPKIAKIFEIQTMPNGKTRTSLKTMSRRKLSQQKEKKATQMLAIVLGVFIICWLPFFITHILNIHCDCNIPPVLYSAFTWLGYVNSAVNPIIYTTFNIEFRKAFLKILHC

| Compound | EC50 [1] | Ki [2] | EC50 [3] | IC50 [5] | Ki [6] | Activity [15] | also measured |
| --- | --- | --- | --- | --- | --- | --- | --- |
| CO/N=C(\CCN1CCN(c2ccccn2)CC1)c1ccccc1 | > 10000 nM | 172 nM | 32 nM | > 10000 nM | 22.8 nM |  | Activity [4]: 77% |
| CN1CCN(C2=Nc3cc(Cl)ccc3Nc3ccccc32)CC1 |  |  |  |  |  |  | Activity [7]: Active |
| O=c1[nH]c2ccccc2n1CCCN1CCC(n2c(=O)[nH]c3cc(Cl)ccc32)CC1 |  |  |  |  |  |  | Activity [8]: inactive |
| CO/N=C(\CCN1CCN(c2ccccn2)CC1)c1ccc(F)c(Cl)c1 | > 10000 nM | 171 nM | 148 nM | > 10000 nM | 71.2 nM |  | half-life [9]: 6.1 h; Vbeta [10]: 8.2 L/kg; bioavailability [11]: 18.6%; Vbeta [12]: 3.8 L/kg; Activity [13]: 85%; bioavailability [14]: 42.9% |
| CN1CCc2cccc3c2[C@H]1Cc1ccc(O)c(O)c1-3 [APOMORPHINE] |  |  |  |  |  |  | Activity [4]: 85% |
| CO/N=C(\CCN1CCN(c2ccccn2)CC1)c1ccc(C)c(C)c1 | > 10000 nM | 137 nM | 108 nM | > 10000 nM | 27.5 nM |  | Activity [4]: 68% |
| CO/N=C(\CCN1CCN(c2ccccn2)CC1)c1ccc(Cl)c(Cl)c1 | > 10000 nM | 64.5 nM | 542 nM | > 10000 nM | 6.4 nM | 76% |  |
| CO/N=C(\CCN1CCN(c2ccccn2)CC1)c1ccc(F)cc1 | > 10000 nM | 168 nM | 48.8 nM | > 10000 nM | 14.2 nM | 50% |  |
| CO/N=C(\CCN1CCN(c2ccccn2)CC1)c1cc(F)cc(F)c1 | > 10000 nM | 132 nM | 37.2 nM | > 10000 nM | 110 nM |  | Activity [4]: 68% |
| Cc1cccc(C(=O)NCN2CCN(c3ccccc3C#N)CC2)c1 [PD-168,077] | > 10000 nM |  |  | > 10000 nM |  | 79% |  |
| CCO/N=C(\CCN1CCN(c2ccccn2)CC1)c1ccccc1 | > 10000 nM | 128 nM | 28.5 nM | > 10000 nM | 38 nM | 55% |  |
| CO/N=C(/CCCN1CCN(c2ccccn2)CC1)c1ccc(F)cc1 | 366 nM |  | 33.5 nM | > 10000 nM |  |  | Efficacy [16]: 65% |
| CO/N=C(\c1ccc(Cl)cc1)C(O)CN1CCN(c2ccccn2)CC1 (stereo unspecified) | > 10000 nM | 995 nM | 46 nM | > 10000 nM | 113 nM |  |  |
| O/N=C(\CCN1CCN(c2ccccn2)CC1)c1ccccc1 | > 10000 nM | 257 nM | 4.4 nM | > 10000 nM | 25.4 nM | 60% | Vbeta [10]: 1 L/kg; bioavailability [11]: 0%; Vbeta [12]: 1.8 L/kg; bioavailability [17]: 68.1%; half-life [18]: 0.8 h; bioavailability [14]: 0% |
| O=C(CCCN1CCC(O)(c2ccc(Cl)cc2)CC1)c1ccc(F)cc1 |  |  |  |  |  |  | Activity [19]: Active |
| CO/N=C(/CCN1CCN(c2ccccn2)CC1)c1cccc(C#N)c1 | > 10000 nM | 125 nM | 27.5 nM | > 10000 nM | 20.1 nM |  |  |
| CO/N=C(\CCN1CCN(c2ccccn2)CC1)c1ccc(Cl)cc1 | > 10000 nM | 63.8 nM | 37.6 nM | > 10000 nM | 38.2 nM |  | half-life [9]: 6.2 h; Vbeta [10]: 4.3 L/kg; Activity [20]: inactive; Activity [21]: 85%; bioavailability [11]: 16.3%; half-life [22]: 2.3 h; Activity [23]: 14.7%; Vbeta [12]: 4.8 L/kg; Activity [24]: Active; bioavailability [17]: 94.8%; half-life [18]: 1.9 h; Activity [25]: Active; Activity [26]: Active; bioavailability [14]: 39.8%; Activity [27]: Active |
| N#CCO/N=C(\CCN1CCN(c2ccccn2)CC1)c1ccccc1 | > 10000 nM | 140 nM | 33 nM | > 10000 nM | 88 nM |  |  |
| CO/N=C(\CN1CCN(c2ccccn2)CC1)c1ccc(F)cc1 | > 10000 nM | 2530 nM | 43.8 nM | > 10000 nM | 2050 nM | 77% |  |

From ChEMBL document CHEMBL1145336, “1-aryl-3-(4-pyridine-2-ylpiperazin-1-yl)propan-1-one oximes as potent dopamine D4 receptor agonists for the treatment of erectile dysfunction” (J Med Chem, 2006)
